Reference: ChEMBL document CHEMBL3244036, “Inhibition of beef-brain and dog-heart (Na+ + k+) activated adenosine triphosphatase by carbon-3 branched cardenolides” (J Med Chem, 1978)

Key:
Bos taurus [1] = organism: Bos taurus; assay: Inhibition of beef-brain Na(+)/K(+) ATPase assessed as oxidation of NADH using ATP substrate preincubated for 5 mins
Outline: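 Microsomal enzyme from frozen, partially thawed beef brain. Pyruvate kinase/lactate dehydrogenase-coupled system with inhibitor (in water, or DMSO made up with water) preincubated 5 min before adding ATP. NADH oxidation followed photometrically. Final volume 2.95 mL. At least four roughly log-equidistant concentrations, each in duplicate or triplicate. IC50 from linear regression of % inhibition against log concentration.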

Canis lupus familiaris = organism: Canis lupus familiaris; assay: Inhibition of dog-heart microsomal Na(+)/K(+) ATPase using ATP substrate
Outline: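 Microsomal enzyme from frozen dog heart in Tris-HCl pH 7.4 containing MgCl2, KCl and NaCl. Preincubated with inhibitor for 5 min, then pyruvate kinase, lactate dehydrogenase, phosphoenolpyruvate and NADH added. Reaction started with ATP; NADH oxidation read photometrically. At least four log-spaced concentrations, each in duplicate or triplicate. Linear regression of % inhibition against log concentration.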

Bos taurus [2] = organism: Bos taurus; assay: Inhibition of beef-brain Na(+)/K(+) ATPase assessed as oxidation of NADH using ATP substrate at 5 uM preincubated for 5 mins relative to digitoxigenin

Row | Structure (SMILES) | ID50 (Bos taurus [1]) [µmol] | ID50 (Canis lupus familiaris) [µmol] | fold change (FC) (Bos taurus [2])
1 | C[C@]12CC[C@@H](O)C[C@H]1CC[C@@H]1[C@@H]2CC[C@]2(C)[C@@H](C3=CC(=O)OC3)CC[C@]12O | 1.17 | – | –
2 | C=CC[C@@]1(O)CC[C@@]2(C)[C@H](CC[C@@H]3[C@@H]2CC[C@]2(C)[C@@H](C4=CC(=O)OC4)CC[C@]32O)C1 | 5.81 | – | –
3 | CC[C@]1(O)CC[C@@]2(C)[C@H](CC[C@@H]3[C@@H]2CC[C@]2(C)[C@@H](C4=CC(=O)OC4)CC[C@]32O)C1 | 2.15 | 0.73 | 100
4 | C[C@]12CC[C@@](O)(C3CO3)C[C@H]1CC[C@@H]1[C@@H]2CC[C@]2(C)[C@@H](C3=CC(=O)OC3)CC[C@]12O (some centres not stated) | 2.03 | 1.1 | 100
5 | C[C@]12CC[C@](O)(CC3CO3)C[C@H]1CC[C@@H]1[C@@H]2CC[C@]2(C)[C@@H](C3=CC(=O)OC3)CC[C@]12O (some centres not stated) | 4.06 | – | –
6 | C=C[C@]1(O)CC[C@@]2(C)[C@H](CC[C@@H]3[C@@H]2CC[C@]2(C)[C@@H](C4=CC(=O)OC4)CC[C@]32O)C1 | 0.31 | 0.092 | 100
7 | C[C@]12CC[C@]3(CO3)C[C@H]1CC[C@@H]1[C@@H]2CC[C@]2(C)[C@@H](C3=CC(=O)OC3)CC[C@]12O | 0.74 | – | –
8 | C[C@]12CC[C@@](O)(C(O)CO)C[C@H]1CC[C@@H]1[C@@H]2CC[C@]2(C)[C@@H](C3=CC(=O)OC3)CC[C@]12O (some centres not stated) | 15.4 | 7.8 | 100
9 | C[C@]12CC[C@@](O)(c3ccccc3)C[C@H]1CC[C@@H]1[C@@H]2CC[C@]2(C)[C@@H](C3=CC(=O)OC3)CC[C@]12O | 2.11 | 0.6 | 100
10 | C[C@]12CC[C@](O)(C(O)CO)C[C@H]1CC[C@@H]1[C@@H]2CC[C@]2(C)[C@@H](C3=CC(=O)OC3)CC[C@]12O (some centres not stated) | 1.7 | – | –
11 | C[C@]1(O)CC[C@@]2(C)[C@H](CC[C@@H]3[C@@H]2CC[C@]2(C)[C@@H](C4=CC(=O)OC4)CC[C@]32O)C1 | 0.92 | 0.32 | 100
12 | C=CC[C@]1(O)CC[C@@]2(C)[C@H](CC[C@@H]3[C@@H]2CC[C@]2(C)[C@@H](C4=CC(=O)OC4)CC[C@]32O)C1 | 1.25 | 0.55 | 100
13 | C[C@]12CC[C@@](O)(CC(O)CO)C[C@H]1CC[C@@H]1[C@@H]2CC[C@]2(C)[C@@H](C3=CC(=O)OC3)CC[C@]12O (some centres not stated) | 7.66 | 4.44 | 100
14 | C[C@]12CC[C@](O)(C3CO3)C[C@H]1CC[C@@H]1[C@@H]2CC[C@]2(C)[C@@H](C3=CC(=O)OC3)CC[C@]12O (some centres not stated) | 3.17 | – | –
15 | C[C@]12CC[C@@]3(CO3)C[C@H]1CC[C@@H]1[C@@H]2CC[C@]2(C)[C@@H](C3=CC(=O)OC3)CC[C@]12O | 0.71 | 0.275 | 100
16 | C[C@]12CC[C@](O)(CC(O)CO)C[C@H]1CC[C@@H]1[C@@H]2CC[C@]2(C)[C@@H](C3=CC(=O)OC3)CC[C@]12O (some centres not stated) | 2.34 | – | –
17 | C[C@@]1(O)CC[C@@]2(C)[C@H](CC[C@@H]3[C@@H]2CC[C@]2(C)[C@@H](C4=CC(=O)OC4)CC[C@]32O)C1 | 11.4 | – | –
18 | C#C[C@@]1(O)CC[C@@]2(C)[C@H](CC[C@@H]3[C@@H]2CC[C@]2(C)[C@@H](C4=CC(=O)OC4)CC[C@]32O)C1 | 2.11 | – | –
19 | C#C[C@]1(O)CC[C@@]2(C)[C@H](CC[C@@H]3[C@@H]2CC[C@]2(C)[C@@H](C4=CC(=O)OC4)CC[C@]32O)C1 | 0.25 | 0.12 | 100
20 | C[C@]12CC[C@H](O)C[C@H]1CC[C@@H]1[C@@H]2CC[C@]2(C)[C@@H](C3=CC(=O)OC3)CC[C@]12O | 0.096 | 0.035 | –
21 | CC[C@@]1(O)CC[C@@]2(C)[C@H](CC[C@@H]3[C@@H]2CC[C@]2(C)[C@@H](C4=CC(=O)OC4)CC[C@]32O)C1 | 6.4 | – | –
22 | C=C[C@@]1(O)CC[C@@]2(C)[C@H](CC[C@@H]3[C@@H]2CC[C@]2(C)[C@@H](C4=CC(=O)OC4)CC[C@]32O)C1 | 6.68 | – | –
23 | C[C@]12CC[C@](O)(c3ccccc3)C[C@H]1CC[C@@H]1[C@@H]2CC[C@]2(C)[C@@H](C3=CC(=O)OC3)CC[C@]12O | 5.81 | – | –
24 | C[C@]12CC[C@@](O)(CC3CO3)C[C@H]1CC[C@@H]1[C@@H]2CC[C@]2(C)[C@@H](C3=CC(=O)OC3)CC[C@]12O (some centres not stated) | 3.65 | 1.69 | 100
